Results from ChEMBL document CHEMBL4513216, “Probing the Open Global Health Chemical Diversity Library for Multistage-Active Starting Points for Next-Generation Antimalarials” (ACS Infect Dis, 2020).

assay: Toxicity liver stage against HepG2, at 10uM; type: cell-based; set-up: test concentration 10 uM, cell line HepG2-A16-CD81EGFP; conditions: human, HepG2-A16-CD81EGFP cells; read-out: INHIBITION
Procedure, shortened: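 Uninfected HepG2-A16-CD81EGFP cells, 3 × 10^3 per well, 1536-well, plated on prespotted compound at 10 μM final, parasite-free screening media added to match infected plates; puromycin 10 μM positive, DMSO 0.5% negative; run in parallel with 48 h PbLuc assay at 37 °C, 5% CO2; viability by CellTiter-Glo luminescence, normalized to controls.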

Going from `O=C(Cn1cccn1)Nc1ccc(N2CCOCC2)cc1` to `O=C(NCCn1cccn1)c1nnc2ccccc2n1`, the cytotoxicity at 10 µM rises from -2.51% to -2.41%.

First: c1cnc(N2C[C@H](OCC3CCOCC3)[C@H]3COC[C@H]32)nc1
Second: c1cc(CO[C@@H]2CC[C@H]3[C@H]2OCCN3CC2CCOCC2)ccn1
The cytotoxicity at 10 µM of the first is lower: -1.92% for the first, 26.9% for the second.

Going from `Cn1nnc2c1C(COCC1CC1)CN(C(=O)[C@H]1CCCO1)C2` (stereo not given in full) to `CCNC(=O)CN1CCC(OCC2CCCO2)CC1` (stereo not given), the cytotoxicity at 10 µM rises from -8.01% to -3.78%.

First: O=C(c1ncn2c1CNS(=O)(=O)c1ccccc1-2)N1CCCCCC1
Second: Cc1nnsc1C(=O)N1CC[C@H](c2ccccc2)[C@@H]2[C@H]1CCCCN2C
The cytotoxicity at 10 µM of the first is higher: 9.79% for the first, -17.6% for the second.

First: Cc1cccc(COC[C@H]2CC[C@H]3[C@H](CCN3Cc3ccco3)O2)n1
Second: Cc1oc(-c2ccccc2)nc1CN1CCC(c2ccnn2C)CC1
The cytotoxicity at 10 µM of the first is lower: -172% for the first, 15.6% for the second.

Going from `CO[C@@H]1CO[C@@]2(CCN(C(=O)COc3ccccc3C)C2)C1` to `Cc1ccccc1C(=O)NC[C@@H]1CCN(C(=O)C2(O)CCCC2)C[C@H]1O`, the cytotoxicity at 10 µM falls from 9.95% to -38.7%.

Going from `COc1cccc(CN2CCCC3(CCN(C(=O)c4ccco4)C3)C2)c1` (stereo not given) to `CSc1nccc(N2CCC3(CCCN(Cc4cccc(C)c4)C3)C2)n1` (stereo not given), the cytotoxicity at 10 µM rises from 6.34% to 12.1%.

First: Cc1cc(C(=O)N(C)Cc2cnn(C)c2C)n(C)n1
Second: Cc1noc(C)c1CCC(=O)Nc1ccn(C)n1
The cytotoxicity at 10 µM of the first is higher: 8.19% for the first, -2.4% for the second.

First: CS(=O)(=O)N1CC(c2n[nH]c3ncccc23)C1
Second: OCC1CCCN(Cc2c(C3CCCC3)[nH]c3ncccc23)C1 (stereo not given)
The cytotoxicity at 10 µM of the first is lower: -23.4% for the first, 6.35% for the second.

First: CCOc1nnc(CN(CC)CC(=O)Nc2c(F)cccc2F)s1
Second: CCN(C(=O)Nc1nccs1)C(C)c1cccc(O)c1 (stereo not given)
The cytotoxicity at 10 µM of the first is lower: -2.62% for the first, -2.11% for the second.

Going from `COCc1cccc(CNc2cnn(C(C)(C)C)c(=O)c2Cl)c1` to `CC(C)(C)Oc1ccncc1NCc1cscn1`, the cytotoxicity at 10 µM falls from 59.2% to 15.7%.

Going from `Cn1cnnc1S(=O)(=O)Cc1cc(Cl)c2c(c1)OCO2` to `Cc1nn(C)cc1C(C)Nc1ncc(C(N)=O)cc1Cl` (stereo not given), the cytotoxicity at 10 µM rises from -36.6% to 3.68%.

First: COC(=O)c1cccc(C(=O)N(CCC#N)CC(C)(C)C)c1
Second: CC(=O)C(C)CC(=O)N(Cc1cccc(C)c1)C(C)C (stereo not given)
The cytotoxicity at 10 µM of the first is higher: 7.72% for the first, -3.73% for the second.

Going from `Cc1cc(C)n(CCN2CCC(N(C)Cc3noc(C4CC4)n3)C2)n1` (stereo not given) to `Cc1cc(CN2CC[C@H]3C[C@@H](c4nc(C5CC5)cs4)O[C@@H]3C2)no1`, the cytotoxicity at 10 µM falls from -2.92% to -104%.

First: CN1CCN(c2ccc(NCc3ccsc3)cn2)CC1
Second: Cc1cccc(C(=O)N2CCn3c(CN4CCN(C)CC4)cnc3C2)n1
The cytotoxicity at 10 µM of the first is higher: 2.97% for the first, -75.2% for the second.

Going from `Cc1nc(NS(=O)(=O)c2ccc(C)c(Br)c2)no1` to `Cc1cc(O)ncc1NS(=O)(=O)c1cccc(F)c1F`, the cytotoxicity at 10 µM falls from 11.2% to 0.753%.

Compared with `COc1ccc(-c2nnc(C(C)N3CCC4(CC3)OCCO4)o2)cc1` (stereo not given), `Cc1noc(C(C)N2CCN(c3ncnc4sccc34)CC2)n1` (stereo not given) is lower in cytotoxicity at 10 µM: 12.5% for the first, 8.38% for the second.

First: CCN(C(=O)CN1CCCN(c2nc(C)ns2)CC1)C1CC1
Second: O=C(CC1=CSC2=NCCN12)N1CCCC(CCc2cccc(F)c2)C1 (stereo not given)
The cytotoxicity at 10 µM of the first is lower: -4.08% for the first, 5.21% for the second.

Compared with `Cc1cnn(C2CN(CCOc3cccc(C#N)c3)C2)c1`, `CCn1ccnc1CN1CCN(Cc2cccc(C#N)c2)CC1` is lower in cytotoxicity at 10 µM: 5.62% for the first, -22.3% for the second.

Going from `c1csc(CCNC2CCc3ncnn3C2)c1` (stereo not given) to `c1ccc(-c2cccc(N3CCC(NCCc4cscn4)CC3)c2)cc1`, the cytotoxicity at 10 µM falls from 17.3% to 3.58%.

Going from `CC(C)c1noc(C(C)S(=O)(=O)Cc2nc(C3CC3)no2)n1` (stereo not given) to `CC(C)CCN1CCc2nc(N3CCOCC3)nc(NC(C)C)c2C1`, the cytotoxicity at 10 µM falls from -0.828% to -113%.

Going from `COc1ccc(CN(C)CCS(=O)(=O)c2ccc(Cl)cc2)cc1OC` to `NCC(c1ccc(Cl)cc1)N1CCc2sccc2C1` (stereo not given), the cytotoxicity at 10 µM rises from 2.68% to 6.33%.

Compared with `CCC(=O)CNC(=O)CCn1nc2ccccn2c1=O`, `COCC(=O)NCCC(=O)N1CCN(S(=O)(=O)c2ccc(Br)cc2)CC1` is lower in cytotoxicity at 10 µM: 9.5% for the first, -38.2% for the second.

First: COCCNC(=O)Nc1cc2c(cc1SC)OCCO2
Second: COCCn1c2c(ccc1=O)CC(NC(=O)c1cscn1)CC2 (stereo not given)
The cytotoxicity at 10 µM of the first is higher: -3.59% for the first, -97% for the second.

First: NC(=O)C1CCN(C(=O)C2SCCc3sccc32)CC1 (stereo not given)
Second: O=C(C1CC1)N1CCC2(CC1)COCCN2Cc1ccc(F)cc1
The cytotoxicity at 10 µM of the first is higher: -6.02% for the first, -69.4% for the second.

Going from `C=C(C)Cn1nnc(C2(NC(=O)c3ccccc3)CCCC2)n1` to `O=C1CC2(CCCCN2C(=O)Cc2ccccc2)CN1c1cccnc1` (stereo not given), the cytotoxicity at 10 µM falls from 7.09% to -2.71%.

Compared with `NC(=O)C1CCCN1Cc1cccc(NC(=O)c2cc(Cl)cc(Cl)c2)c1` (stereo not given), `NC(=O)Nc1cccc(C(=O)N(Cc2ccncc2)C2CC2)c1` is lower in cytotoxicity at 10 µM: 21.3% for the first, -2.34% for the second.

Compared with `CN(Cc1ccco1)Cc1ccccc1CNC(=O)c1cnc[nH]1`, `CC(c1cccnc1)N(C)Cc1ccccn1` (stereo not given) is lower in cytotoxicity at 10 µM: 2.6% for the first, 0.423% for the second.

Compared with `O=S(=O)(N1CCCCCC1)N1CCN(Cc2ccc(F)cc2Br)CC1`, `O=C(Cc1ccccn1)N1CCN2C[C@H](OCCN3CCCC3)C[C@H]2C1` is higher in cytotoxicity at 10 µM: -132% for the first, -77.2% for the second.

Compared with `CN(C)c1nc(N)nc(CN2CCCC2c2cccs2)n1` (stereo not given), `CN(C)CCC(Nc1nc(N)nc2c1CCNCC2)c1ccccc1` (stereo not given) is lower in cytotoxicity at 10 µM: 5.21% for the first, -4.32% for the second.

First: CN(Cc1ccncc1)C(CO)c1cccc(F)c1 (stereo not given)
Second: CCC(CO)N(Cc1cccs1)C(=O)Cc1ccc(O)cc1 (stereo not given)
The cytotoxicity at 10 µM of the first is lower: 2.35% for the first, 6.57% for the second.

First: COc1ccc(C(N)=O)cc1NCc1ncc(-c2cccs2)o1
Second: CC[C@@H](CO)Nc1nccc(-c2c[nH]c3cc(C(=O)OC)ccc23)n1
The cytotoxicity at 10 µM of the first is lower: 8.2% for the first, 67.7% for the second.

First: O=C(COCCOc1ccccc1)Nc1ccnn1CC1CCOC1 (stereo not given)
Second: Cc1ccc(N2CC[C@@H]3[C@@H]2CCN3C(=O)Cc2ccccc2)nn1
The cytotoxicity at 10 µM of the first is higher: 1.88% for the first, -93.1% for the second.

Going from `CCOc1cc(CNC(=O)c2cnn(CC)c2C(F)(F)F)ccn1` to `CC(C)(C)c1ncc(C(=O)NCCSc2ccccn2)c(O)n1`, the cytotoxicity at 10 µM falls from 16.8% to -0.494%.

Compared with `Cc1noc(-c2cccnc2N(C)Cc2cscn2)n1`, `Cc1ncc(-c2ccnc(SCCN(C)C)n2)c(-c2ccco2)n1` is lower in cytotoxicity at 10 µM: -4.23% for the first, -7.25% for the second.

First: CSCC(=O)Nc1ncn(Cc2cccc(Br)c2)n1
Second: CC(Cn1cncn1)NC(=O)c1cn(Cc2ccccc2F)nn1 (stereo not given)
The cytotoxicity at 10 µM of the first is lower: -12% for the first, -1.62% for the second.

Compared with `Cc1occc1C(=O)N1CC[C@H]2C[C@@H](c3nnc(C4CC4)o3)O[C@@H]2C1`, `CCc1cccc(N2CCC(NC(=O)c3ccoc3C)CC2)c1` is higher in cytotoxicity at 10 µM: -111% for the first, -10.8% for the second.

Going from `CCCN1CCc2nc(N3CCOCC3)nc(NC(C)C)c2C1` to `CCCn1nc2c(cc1=O)CN(CCS(C)(=O)=O)CC2`, the cytotoxicity at 10 µM rises from -111% to -8.87%.

First: CC1CCCCN1C(=O)c1coc(COc2cccc3cnccc23)n1 (stereo not given)
Second: Cn1ncc2c(NCCOCc3ccccc3)nc(C3CCCC3)nc21
The cytotoxicity at 10 µM of the first is lower: -143% for the first, 9.67% for the second.

Compared with `O=C(O)c1cccnc1N1CCN(Cc2ccc(F)cc2)C(CCO)C1` (stereo not given), `CN(C)CCOCc1nnc2n1CCN(Cc1ccc(F)cc1)CC2` is lower in cytotoxicity at 10 µM: 12.3% for the first, -5.63% for the second.

First: O=C1CCC(C(=O)N2CCOC(Cc3ccccc3Cl)C2)=NN1 (stereo not given)
Second: O=C1NCC2(CCN(C(=O)c3ccc4c(c3)CCCO4)CC2)O1
The cytotoxicity at 10 µM of the first is higher: -0.108% for the first, -5.8% for the second.

First: CC1(C)CC(CC(=O)N2CC(C)(C)[C@@](C)(O)C2)CC(C)(C)N1
Second: Cn1ccnc1C(=O)N1CCC2(CCN2c2ncccn2)C1 (stereo not given)
The cytotoxicity at 10 µM of the first is lower: -4.84% for the first, -0.736% for the second.

First: CC(C)Oc1cccc(F)c1C(C(=O)O)N(C)Cc1ccon1 (stereo not given)
Second: Cc1cc(=O)c2cc(F)ccc2n1CC(=O)O
The cytotoxicity at 10 µM of the first is lower: -33.5% for the first, 0.753% for the second.

Compared with `O=C(c1ccc(S(=O)(=O)NCC(F)F)cc1)N1C[C@H]2CNC[C@H]2C1`, `CCN(CC)c1ccc2ccc(C(=O)N3CCCCO3)cn12` is higher in cytotoxicity at 10 µM: -13% for the first, 5.33% for the second.

First: OC1CCN([C@@H]2CCN(c3nc(-c4ccccc4)no3)C[C@H]2O)CC1
Second: CN1[C@@H]2CC[C@H]1CN(c1nc(-c3ccncc3)nc3c1cnn3C)CC2
The cytotoxicity at 10 µM of the first is lower: -9.88% for the first, 38.7% for the second.

First: Cc1nc(-c2cccnc2)ncc1C(=O)N1CCC(C(C)N(C)C)CC1 (stereo not given)
Second: Cc1ncnc2c1CCN(C(=O)c1ccncc1F)CC2
The cytotoxicity at 10 µM of the first is higher: -1.8% for the first, -71.1% for the second.

Going from `Cc1cc(N2CCC(n3cc(CN4CCC[C@@H]4CO)nn3)CC2)ccn1` to `COCC1CC2(CCN(Cc3nccs3)CC2)CN1Cc1ccccn1` (stereo not given), the cytotoxicity at 10 µM falls from 4.9% to -98.4%.

Going from `CC(C)n1cc(C(=O)NCCCc2csc(N)n2)cn1` to `CCC[C@H]1CN(c2nc(CO)cs2)C[C@@H]1NC(=O)C1(COC)CC1`, the cytotoxicity at 10 µM rises from -4.36% to -2.87%.

First: CCOCCN(CCOCC)c1nc(C)nc2sccc12
Second: COCCn1ccnc1CN(Cc1ccccn1)Cc1sccc1C
The cytotoxicity at 10 µM of the first is lower: -126% for the first, 2.16% for the second.

Going from `COc1cc(-c2cc(-c3ccn(C)c3)nc(N)c2C#N)cc(OC)c1O` to `Cc1ccnc(NC(=O)c2ccc(-n3ncc(C#N)c3N)cc2)c1`, the cytotoxicity at 10 µM rises from -7.77% to 1.22%.

Going from `Cc1ccc(CN2CC3(CCNCC3)CCC2=O)c(F)c1F` to `Cc1cn(Cc2ccc(F)c(F)c2)nc1N`, the cytotoxicity at 10 µM falls from 4.95% to -13.5%.

First: CCc1nc(C)c(CN2CCOC(CCCC(C)C)C2)[nH]1 (stereo not given)
Second: CCn1cc2c(n1)CN(Cc1ccc(F)cc1)CC2COCC1CC1 (stereo not given)
The cytotoxicity at 10 µM of the first is higher: -20% for the first, -69% for the second.

Compared with `Cn1cnc2c1CCN(Cc1csc(-c3ccccc3F)n1)C2`, `Cc1ccc(CN2CC3(CCN(C(=O)c4cccnc4)C3)C2)o1` is lower in cytotoxicity at 10 µM: -4.25% for the first, -79.6% for the second.

First: COc1cc2c(cc1CNCc1cccnc1-n1cccn1)OC(C)C2 (stereo not given)
Second: CN(C)C(=O)NC[C@@H]1OC[C@H]2CN(Cc3cccc(F)c3)CC[C@H]21
The cytotoxicity at 10 µM of the first is lower: 4.6% for the first, 4.93% for the second.

Going from `O=C1COC2(CCN(c3ncccn3)CC2)CN1` to `COc1ccc(CN2C[C@@H]3COC[C@@H](N4CCN(C)CC4)[C@@H]3C2)cc1`, the cytotoxicity at 10 µM falls from 12.9% to -103%.
